Assay [1] can be described thus: Her2 expression decrease, cell viability multiplex – SKBR3 breast tumor cells, AlphaScreen, ATP viability, primary screen (AID 461;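 active = Her2 level under about 52% in both replicate screens, with viability over 70% of control, limit read from the data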;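 for Her2 level: lower value means less Her2 protein in the cells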;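 for viability: percent of carrier control wells set as 100% viability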). As to conditions: SKBR3 Her2 protein level, 18-24 h, measured here: SKBR3 viability, ATP luminescence, at 10 µM. In general terms: In Alpha technology, singlet oxygen from a donor bead excites a nearby acceptor bead.
In assay [2] the target is Receptor tyrosine-protein kinase erbB-2 (Homo sapiens) (UniProt P04626). The description is as above. To be noted: 18-24 h, at 10 µM, stronger effect = lower value.
Sequence of Receptor tyrosine-protein kinase erbB-2 (Homo sapiens) (P04626 whole entry, looked up): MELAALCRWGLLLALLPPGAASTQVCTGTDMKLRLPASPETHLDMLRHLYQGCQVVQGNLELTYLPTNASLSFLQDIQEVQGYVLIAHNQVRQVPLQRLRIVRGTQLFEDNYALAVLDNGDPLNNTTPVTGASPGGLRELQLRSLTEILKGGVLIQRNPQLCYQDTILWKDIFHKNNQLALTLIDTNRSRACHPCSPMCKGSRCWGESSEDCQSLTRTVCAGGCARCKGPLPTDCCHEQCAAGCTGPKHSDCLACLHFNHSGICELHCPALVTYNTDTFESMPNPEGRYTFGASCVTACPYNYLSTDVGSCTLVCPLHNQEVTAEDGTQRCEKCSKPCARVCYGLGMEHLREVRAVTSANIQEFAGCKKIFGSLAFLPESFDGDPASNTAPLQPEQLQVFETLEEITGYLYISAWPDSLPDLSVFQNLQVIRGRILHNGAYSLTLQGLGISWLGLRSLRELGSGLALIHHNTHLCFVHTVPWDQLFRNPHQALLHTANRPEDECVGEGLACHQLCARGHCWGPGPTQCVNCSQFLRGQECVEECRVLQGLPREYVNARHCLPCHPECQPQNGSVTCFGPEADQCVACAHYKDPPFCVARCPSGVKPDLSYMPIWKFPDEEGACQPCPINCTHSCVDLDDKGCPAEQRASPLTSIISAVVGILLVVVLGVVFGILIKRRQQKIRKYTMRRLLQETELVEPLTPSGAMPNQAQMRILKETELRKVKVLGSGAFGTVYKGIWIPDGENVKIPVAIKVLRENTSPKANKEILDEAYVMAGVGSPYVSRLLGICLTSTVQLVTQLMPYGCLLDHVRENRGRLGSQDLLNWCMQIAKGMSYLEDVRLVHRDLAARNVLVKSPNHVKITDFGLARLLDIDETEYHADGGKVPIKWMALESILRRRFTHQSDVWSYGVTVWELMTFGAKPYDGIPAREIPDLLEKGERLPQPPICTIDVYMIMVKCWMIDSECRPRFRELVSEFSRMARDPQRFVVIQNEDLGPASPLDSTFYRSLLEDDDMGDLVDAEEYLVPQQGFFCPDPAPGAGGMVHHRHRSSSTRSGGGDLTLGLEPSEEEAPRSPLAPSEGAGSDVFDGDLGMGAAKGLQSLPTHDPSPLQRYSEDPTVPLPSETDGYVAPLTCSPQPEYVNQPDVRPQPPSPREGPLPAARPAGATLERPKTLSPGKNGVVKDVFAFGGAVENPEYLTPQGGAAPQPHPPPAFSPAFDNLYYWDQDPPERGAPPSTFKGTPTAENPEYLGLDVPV
Assay [3] in a line: reduced viability of SK-BR-3 breast cancer cells – cell-based, 24 h, human, pilot screen (AID 572;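 active = viability at or below 10% of carrier control in both of two separate runs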;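 note: compound exposure lasted between 18 and 24 h rather than exactly 24 h; 100% = carrier-treated control wells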). As to conditions: SK-BR-3 viability, CellTiter-Glo luminescence, at 10 µM, stronger effect = lower value.
Assay [4] in a line: HUVEC growth inhibition – cell-based, human, primary screen (AID 575;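 active = viability at or below 30% in both replicate assays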;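 note: 100% = median of untreated cell wells with 0.1% DMSO on each plate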). As to conditions: HUVEC proliferation, CellTiter-Glo luminescence, 72 h; at 10 µM; stronger effect = lower value. Summed up: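 Test system: primary human umbilical vein endothelial cells; medium: endothelial basal medium with 2% FBS plus growth supplements; dosing: 10 µM compound only; times: 72 h treatment at 37 °C; signal: CTG luminescence; read-out: % viability relative to median vehicle-well signal on each plate; control set: vehicle and MePR control wells; plate: 384-well, collagen-coated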
In general terms: ATP-based viability assays read luminescence as a measure of living cells.

Assay [5] is described as follows: H69AR cell proliferation blockers – human, duplicate replicates, primary screen (AID 580).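 Note: 100% = mean luminescence of untreated wells and 0% = no signal.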 As to conditions: H69AR lung tumor cells viability, ATP luminescence, 72 h; at 10 µM; stronger effect = lower value.
Assay [6] can be described thus: MRP1 drug-resistance reversers in H69AR cells – cell-based, doxorubicin co-treatment, pilot screen (AID 601;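 active = viability loss from added drug above about 55%, and viability with drug at most 40%, in both replicates, limit read from the data, passing the limit was not always enough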). To be noted: CellTiter-Glo, 72 h, at 10 µM; for differential viability (reversal): stronger effect = higher value.
Assay [7] can be described thus: yeast transport mutant growth inhibition pilot in 384-well plates, post-Golgi transport modulator project (AID 636; in the data active = inhibition above about 31%). To be noted: absorbance 615 nm, about 18 h, stronger effect = higher value.
Assay [8] is described as follows: growth suppression of yeast trafficking mutant, preliminary HTS, modulators of trafficking downstream of Golgi apparatus project, 1536-format plate, OD 615 nm (AID 637; in the data active = inhibition above about 30%). As to conditions: yeast transport mutant growth, absorbance 615 nm, 18 h; stronger effect = higher value.
Setting [9] is: H69AR cells + 2 uM doxorubicin, measured here: viability with 2 uM doxorubicin, stronger effect = lower value.
Setting [10] is: H69AR cells, compound alone cytotoxicity.

This note sets out measurements from PubChem BioAssay.

The source made the active and inactive calls.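 Rule for the calls, unless noted: active = viability at or under a set limit in both replicates, limit being median viability minus 3 SD (cut at about 48% in these data, passing the limit was not always enough); inconclusive = at or under the limit in just one replicate; inactive = at or above the limit in both replicates.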

As a reminder, the viability is a read-out of living cells in per cent, often relative to untreated cells. For orientation: inhibition means the drop in the measured response relative to a control, in per cent. For the compound `CCn1c(C(=O)N2CCCC(C(=O)NCCCc3ccccc3)C2)cc2sccc21` (stereo not given), the viability in assay [1] is 102%; in assay [3] it was 102% (inactive); in assay [4] it was 64.3% (inactive); in assay [5], 96.7% (inactive); in assay [6] (setting [9]), 93.2%; in assay [6] (setting [10]) it was 96.7%. In assay [2], the Her2 level was 96.5% (inactive). Moreover, the differential viability (reversal) in assay [6] (H69AR cells + 2 uM doxorubicin) was 3.47% (inactive). Moreover, the inhibition in assay [7] was -2.08% (inactive); in assay [8] it was -9.84% (inactive).

As for `O=C(c1ccc2c(c1)OCO2)N1CCCN(C(=O)c2ccc3c(c2)OCO3)CC1`, the viability in assay [1] is 89.5%; in assay [3], 89.5% (inactive); in assay [4], 110% (inactive); in assay [5] it was 97.9% (inactive); in assay [6] (setting [9]) it was 87.2%; in assay [6] (setting [10]) it was 97.9%. For the same compound, in assay [2], the Her2 level was 91% (inactive). In assay [6] (H69AR cells + 2 uM doxorubicin), the differential viability (reversal) is 10.7% (inactive). Moreover, the inhibition in assay [7] is -1.95% (inactive); in assay [8], -1.97% (inactive).

As to `Cc1cnc(C(=O)Nc2ccc(N3CCOCC3)cc2)cn1`, the viability in assay [1] was 95%; in assay [3] it was 95% (inactive); in assay [4] it was 116% (inactive); in assay [5] it was 100% (inactive); in assay [6] (setting [9]), 88.5%; in assay [6] (setting [10]) it was 100%. The Her2 level in assay [2] was 87% (inactive). Further, the differential viability (reversal) in assay [6] (H69AR cells + 2 uM doxorubicin) was 11.7% (inactive). In addition, the values for the inhibition in assay [7] and in assay [8] were -1.32% (inactive) and -1.45% (inactive), respectively.

Take `CCS(=O)(=O)N1CCC(C(=O)NC2CCCCCCC2)CC1`: the viability is 98% in assay [1]; 98% (inactive) in assay [3]; 108% (inactive) in assay [4]; 97.5% (inactive) in assay [5]; 89.6% in assay [6] (setting [9]); 97.5% in assay [6] (setting [10]). The Her2 level in assay [2] was 110% (inactive). Further, the differential viability (reversal) in assay [6] (H69AR cells + 2 uM doxorubicin) was 7.86% (inactive). Besides, the inhibition is -0.51% (inactive) in assay [7] and -1.5% (inactive) in assay [8].

Regarding `O=S(=O)(NCc1ccco1)c1cccc2cccnc12`, the viability in assay [1] is 105%; in assay [3] it was 105% (inactive); in assay [4], 89.7% (inactive); in assay [5], 79% (inactive); in assay [6] (setting [9]), 88.5%; in assay [6] (setting [10]), 79%. In assay [2], the Her2 level was 93.5% (inactive). In addition, in assay [6] (H69AR cells + 2 uM doxorubicin), the differential viability (reversal) was -9.52% (inactive). Moreover, the inhibition in assay [7] was -1.18% (inactive); in assay [8], -1.45% (inactive).

With `Cc1nc2sc(C(c3ccco3)N3CCN(c4ccccc4F)CC3)c(O)n2n1` (stereo not given), the viability in assay [1] is 97%; in assay [3], 97% (inactive); in assay [4] it was 101% (inactive); in assay [5], 97.5% (inactive); in assay [6] (setting [9]), 90.3%; in assay [6] (setting [10]), 97.5%. Besides, in assay [2], the Her2 level was 85% (inactive). Moreover, the differential viability (reversal) in assay [6] (H69AR cells + 2 uM doxorubicin) is 7.17% (inactive). The inhibition in assay [7] is -6.27% (inactive); in assay [8], 0.95% (inactive).

On to `O=C(CCS(=O)(=O)c1cccc2nsnc12)N1CCN(Cc2ccc3c(c2)OCO3)CC1`, for which the viability in assay [1] is 90.5%; in assay [3], 90.5% (inactive); in assay [4] it was 92.7% (inactive); in assay [5] it was 94.4% (inactive); in assay [6] (setting [9]), 104%; in assay [6] (setting [10]) it was 94.4%. The Her2 level in assay [2] is 99% (inactive). Also, the differential viability (reversal) in assay [6] (H69AR cells + 2 uM doxorubicin) is -9.25% (inactive). Moreover, the inhibition was -6.71% (inactive) in assay [7] and -5.87% (inactive) in assay [8].

Consider `COc1cc2c(cc1OC)-c1cc(Nc3ccc4c(c3)OCCO4)nc(=O)n1CC2`, for which the viability in assay [1] is 91.5%; in assay [3], 91.5% (inactive); in assay [4], 63.2% (inactive); in assay [5], 71.2% (inactive); in assay [6] (setting [9]) it was 78.1%; in assay [6] (setting [10]) it was 71.2%. Also, the Her2 level in assay [2] was 82.5% (inactive). Moreover, in assay [6] (H69AR cells + 2 uM doxorubicin), the differential viability (reversal) is -6.86% (inactive). Also, the inhibition in assay [7] is -0.91% (inactive); in assay [8] it was -4.17% (inactive).

In the case of `CC1CCCCC1NC(=O)c1nn(C)c(=O)c2ccccc12` (stereo not given), the viability was 88% in assay [1]; 88% (inactive) in assay [3]; 90.4% (inactive) in assay [4]; 89.2% (inactive) in assay [5]; 75.8% in assay [6] (setting [9]); 89.2% in assay [6] (setting [10]). The Her2 level in assay [2] was 104% (inactive). Also, the differential viability (reversal) in assay [6] (H69AR cells + 2 uM doxorubicin) was 13.3% (inactive). Besides, the results for the inhibition in assay [7] and in assay [8] were -1.69% (inactive) and -10% (inactive), respectively.

On to `CCOC(=O)CSc1nnc(NC(=O)c2cccc(S(=O)(=O)N3CCCCC3)c2)s1`, for which the viability is 94% in assay [1]; 94% (inactive) in assay [3]; 79.6% (inactive) in assay [4]; 101% (inactive) in assay [5]; 91.2% in assay [6] (setting [9]); 101% in assay [6] (setting [10]). In addition, in assay [2], the Her2 level is 87.5% (inactive). Moreover, the differential viability (reversal) in assay [6] (H69AR cells + 2 uM doxorubicin) is 9.55% (inactive). Also, the inhibition is -3.03% (inactive) in assay [7] and -1.67% (inactive) in assay [8].

With `COc1ccc(C2c3c(-c4ccccc4O)n[nH]c3C(=O)N2CCc2ccc(OC)c(OC)c2)cc1` (stereo not given), the viability in assay [1] was 112%; in assay [3], 112% (inactive); in assay [4] it was 60.3% (inactive); in assay [5], 68.5% (inactive); in assay [6] (setting [9]), 10.6%; in assay [6] (setting [10]), 68.5%. Further, the Her2 level in assay [2] was 95.5% (inactive). The differential viability (reversal) in assay [6] (H69AR cells + 2 uM doxorubicin) was 57.9% (active). Moreover, the inhibition was -2.89% (inactive) in assay [7] and 6.94% (inactive) in assay [8].

On to `COc1cc(OC)cc(C(=O)N2CCN(C(=O)c3ccc(OC)c(OC)c3)CC2)c1`, for which the viability in assay [1] is 100%; in assay [3] it was 100% (inactive); in assay [4] it was 86.1% (inactive); in assay [5], 92.4% (inactive); in assay [6] (setting [9]), 103%; in assay [6] (setting [10]), 92.4%. Besides, in assay [2], the Her2 level was 104% (inactive). In addition, the differential viability (reversal) in assay [6] (H69AR cells + 2 uM doxorubicin) was -11.1% (inactive). Besides, the inhibition was -1.84% (inactive) in assay [7] and -6.45% (inactive) in assay [8].

As to `O=C(CN1C(=O)CCSc2ccccc21)Nc1ccccc1`, the viability in assay [1] was 113%; in assay [3], 113% (inactive); in assay [4], 111% (inactive); in assay [5] it was 104% (inactive); in assay [6] (setting [9]) it was 88.2%; in assay [6] (setting [10]), 104%. Further, the Her2 level in assay [2] was 94% (inactive). In assay [6] (H69AR cells + 2 uM doxorubicin), the differential viability (reversal) is 15.9% (inactive). Further, the inhibition was -7.67% (inactive) in assay [7] and -7.78% (inactive) in assay [8].

Consider `COC(=O)c1ccccc1NC(=O)CC(NCc1ccccc1)C(=O)O` (stereo not given), for which the viability is 102% in assay [1]; 102% (inactive) in assay [3]; 103% (inactive) in assay [4]; 104% (inactive) in assay [5]; 103% in assay [6] (setting [9]); 104% in assay [6] (setting [10]). The Her2 level in assay [2] is 111% (inactive). In assay [6] (H69AR cells + 2 uM doxorubicin), the differential viability (reversal) was 0.78% (inactive). Also, the inhibition was -2.11% (inactive) in assay [7] and -12.3% (inactive) in assay [8].

As for `Cc1cc(C)cc(OCCCC(=O)O)c1`, the viability in assay [1] was 114%; in assay [3] it was 114% (inactive); in assay [4], 67.9% (inactive); in assay [5], 95.3% (inactive); in assay [6] (setting [9]), 91.8%; in assay [6] (setting [10]), 95.3%. Moreover, the Her2 level in assay [2] is 97% (inactive). For the same compound, the differential viability (reversal) in assay [6] (H69AR cells + 2 uM doxorubicin) was 3.5% (inactive). For the same compound, the figures for the inhibition in assay [7] and in assay [8] were -5.6% (inactive) and -0.16% (inactive), respectively.
